Test results from ChEMBL document CHEMBL1134741, “Synthesis and preliminary pharmacological evaluation of coumestans with different patterns of oxygenation” (Bioorg Med Chem Lett, 2001).

Assays:
[1] = Tested for antimyotoxic activity of the compound; assay type: functional
Rattus norvegicus = species: Rattus norvegicus; experiment: Tested for the inhibitory activity against rat kidney Na+, K+-ATPase; assay type: functional
Outline: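 Na+,K+-ATPase was taken from partially purified rat kidney microsomes. Inhibition was measured by phosphate release (Fiske–Subbarow) using 1.2 mM ATP.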

[2] = molecular target: GABA-A receptor; anion channel; experiment: Inhibition of [3H]flunitrazepam binding to rat brain synaptosomes; assay type: subcellular
Outline: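 Crude rat brain synaptosomes (200 µg protein; cerebellum and brainstem removed) were incubated with 0.2 nM [3H]-flunitrazepam in buffered Krebs solution for 90 min at 4 °C.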

Bothrops jararacussu = experiment: (§1) Concentration required to antagonise the creatine kinase release induced by Bothrops jararacussu venom; assay type: functional, organism-based
P06732 = experiment: as §1; assay type: functional
Chain of P06732 (P06732 whole entry): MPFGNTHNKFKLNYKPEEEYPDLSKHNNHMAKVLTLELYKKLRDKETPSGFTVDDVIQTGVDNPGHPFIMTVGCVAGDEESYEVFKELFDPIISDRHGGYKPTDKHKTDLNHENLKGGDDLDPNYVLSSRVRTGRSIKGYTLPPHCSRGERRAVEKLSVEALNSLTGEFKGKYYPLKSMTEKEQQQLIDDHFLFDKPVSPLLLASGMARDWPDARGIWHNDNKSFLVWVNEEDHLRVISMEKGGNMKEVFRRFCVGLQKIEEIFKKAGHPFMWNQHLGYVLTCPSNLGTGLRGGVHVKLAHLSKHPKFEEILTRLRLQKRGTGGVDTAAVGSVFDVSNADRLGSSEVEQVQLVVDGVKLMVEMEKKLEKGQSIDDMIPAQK

[3] = molecular target: T1, Polyunsaturated fatty acid 5-lipoxygenase (Homo sapiens, UniProt P09917); experiment: Tested for the inhibitory activity against 5-lipoxygenase
T1 sequence (P09917 whole entry): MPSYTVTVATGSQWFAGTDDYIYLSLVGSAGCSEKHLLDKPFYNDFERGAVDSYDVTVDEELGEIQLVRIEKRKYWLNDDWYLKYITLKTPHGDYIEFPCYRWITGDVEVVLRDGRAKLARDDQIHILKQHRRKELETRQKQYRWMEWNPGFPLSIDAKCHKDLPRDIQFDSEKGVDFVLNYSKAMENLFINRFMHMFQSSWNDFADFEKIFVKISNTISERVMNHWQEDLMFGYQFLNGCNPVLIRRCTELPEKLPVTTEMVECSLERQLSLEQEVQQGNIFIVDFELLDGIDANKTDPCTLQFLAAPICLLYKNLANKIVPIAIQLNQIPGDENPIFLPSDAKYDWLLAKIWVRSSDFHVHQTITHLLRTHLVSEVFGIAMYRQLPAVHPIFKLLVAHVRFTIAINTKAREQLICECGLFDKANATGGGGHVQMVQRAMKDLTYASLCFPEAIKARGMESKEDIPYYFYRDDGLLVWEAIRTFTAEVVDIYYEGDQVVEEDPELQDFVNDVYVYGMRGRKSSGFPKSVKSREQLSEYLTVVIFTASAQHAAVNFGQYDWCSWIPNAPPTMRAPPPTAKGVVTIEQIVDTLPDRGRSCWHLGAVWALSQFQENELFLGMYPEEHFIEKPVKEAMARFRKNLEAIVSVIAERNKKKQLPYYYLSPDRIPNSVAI

Row | Structure (SMILES) | IC50 (Rattus norvegicus) | IC50 [2] | Concentration (P06732) | other results
1 | COc1cc2oc(=O)c3c4cc(O)c(O)cc4oc3c2cc1O | 0.5 µM | > 100 µM | – | IC50 [1]: 1 µM; Concentration (Bothrops jararacussu): 30 µM
2 | COc1cc2oc(=O)c3c4cc(OC)c(O)cc4oc3c2cc1O | – | – | 30 µM | –
3 | O=c1oc2cc(O)ccc2c2oc3cc(O)c(O)cc3c12 | – | – | 30 µM | –
4 | O=c1oc2cc(O)ccc2c2oc3cc4c(cc3c12)OCO4 | – | – | 30 µM | –
5 | COc1cc(O)c2c(c1)oc(=O)c1c3cc(O)c(O)cc3oc21 [WEDELOLACTONE] | 0.7 µM | 2 µM | – | IC50 [3]: 2.5 µM
6 | COc1cc2oc3c4ccc(O)cc4oc(=O)c3c2cc1O | – | – | 30 µM | –
